The results in this text go back to ChEMBL document CHEMBL4266038, “Total Synthesis of Xanthoangelol B and Its Various Fragments: Toward Inhibition of Virulence Factor Production of Staphylococcus aureus” (J Med Chem, 2018).

In series [1] the test system is Staphylococcus aureus subsp. aureus USA300. Kind of series: Inhibition of Staphylococcus aureus USA300 GFP-fused SaeRS at 20 uM after 8 hrs by fluorescence-based assay. Summed up: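 Reporter strain S. aureus carrying a P_hlam-gfp fusion (kept on chloramphenicol 5 µg/ml) was grown in TSB to OD600 = 1 and diluted to 5x10^5 cells/ml with compound; DMSO served as blank. Cultures were shaken at 37 °C for 8 h, then GFP (ex 485/em 515 nm) and OD600 were read.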

The test system of series [2] is Staphylococcus aureus. Kind of series: Antivirulence activity in Staphylococcus aureus USA300-infected Galleria mellonella larvae model injected at every 12 h interval for 72 hrs. Format: functional, organism-based. In outline:
(§1)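 G. mellonella larvae, 10 per group, were each injected with 20 µl of USA300 inoculum (5x10^6 cfu) into the lower left proleg and held at 37 °C in the dark without food. Treatment was given after infection and repeated every 12 h over 72 h, at doses up to 4.085 or 4.262 mg/kg body weight. Survival was scored daily along with activity, silk production and melanization.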

Series [3] deals with Staphylococcus aureus subsp. aureus USA300. In words: Inhibition of Staphylococcus aureus USA300 SaeRS assessed as reduction in gamma-hemolysin gene expression at 8 uM after 6 hrs by qRT-PCR analysis. In general terms: Real-time PCR tracks product formation cycle by cycle.
The test system of series [4] is Staphylococcus aureus. Kind of series: Antibacterial activity against Staphylococcus aureus USA300 assessed as log reduction in bacterial burden after 72 hrs. In kind it is functional, organism-based. Summed up: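 Galleria mellonella larvae (10 per group) injected in the lower left proleg with 5x10^6 cfu USA300 in 20 µl, held at 37 °C in the dark; treatment began 2 h post infection and was re-injected every 12 h for 72 h. Haemolymph was plated on blood agar to count S. aureus burden at 72 h.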

The subject of series [5] is HeLa. In words: Cytotoxicity against human HeLa cells assessed as reduction in cell viability at >IC50 concentration after 72 hrs by fluorescein diacetate/propidium iodide double staining based confocal microscopy.
Series [6] deals with Staphylococcus aureus subsp. aureus USA300. In words: Inhibition of Staphylococcus aureus USA300 SaeRS assessed as reduction in aureolysin gene expression at 8 uM after 6 hrs by qRT-PCR analysis.
The test system of series [7] is Staphylococcus aureus. Kind of series: Antivirulence activity in Staphylococcus aureus USA300-infected Galleria mellonella larvae model assessed as larvae survival at 4.1 mg/kg injected at 2 hrs post infection at every 12 hr interval for 72 hrs (reference value: 20%). In kind it is functional. In outline: as §1
The test system of series [8] is Staphylococcus aureus. Kind of series: Reduction in Staphylococcus aureus USA300 sarA gene expression at 8 uM after 6 hrs by qRT-PCR analysis. In kind it is functional. In outline: (§2)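 S. aureus cultures were treated with compound for 6 h. Total RNA was stabilised and purified with enzymatic disruption, then reverse-transcribed with random hexamers. qRT-PCR used an intercalating dye, with transcripts normalised to 16S rRNA, in triplicate.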

Series [9] relates to HeLa. In words: Cytotoxicity against human HeLa cells assessed as reduction in cell viability at 8 uM after 72 hrs by fluorescein diacetate/propidium iodide double staining based confocal microscopy.
In series [10] the test system is Staphylococcus aureus subsp. aureus USA300. In words: Inhibition of Staphylococcus aureus USA300 SaeRS assessed as reduction in alpha-hemolysin gene expression at 8 uM after 6 hrs by qRT-PCR analysis.
Series [11] relates to Staphylococcus aureus. Kind of series: Growth inhibition of Staphylococcus aureus USA300 at 16 uM after 20 hrs. Format: organism-based. In outline: (§3)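 USA300 was grown in TSB at 37 °C with shaking at 250 rpm. Growth was followed in the presence of compound for 8 h and for 20 h, in triplicate.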
The subject of series [12] is Staphylococcus aureus. Kind of series: Growth inhibition of Staphylococcus aureus USA300 at 64 uM after 20 hrs. In kind it is organism-based. Summed up:
as §3

The target of series [13] is T1, Histidine protein kinase SaeS (Staphylococcus aureus (strain NCTC 8325)) (UniProt Q2G2U1).
T1 sequence (whole entry): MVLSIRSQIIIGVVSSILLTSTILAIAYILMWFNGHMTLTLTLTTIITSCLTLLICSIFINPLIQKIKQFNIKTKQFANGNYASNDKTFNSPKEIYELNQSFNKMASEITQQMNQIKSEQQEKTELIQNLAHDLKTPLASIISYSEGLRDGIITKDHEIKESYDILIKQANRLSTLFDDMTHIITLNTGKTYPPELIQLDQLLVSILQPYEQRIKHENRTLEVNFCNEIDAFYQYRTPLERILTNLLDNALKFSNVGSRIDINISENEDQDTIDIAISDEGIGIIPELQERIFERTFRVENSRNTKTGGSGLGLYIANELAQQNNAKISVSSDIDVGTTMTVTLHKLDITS
Kind of series: Inhibition of phosphotransfer reaction from recombinant Staphylococcus aureus phosphorylated His6-tagged SaeS kinase domain to Staphylococcus aureus SaeR expressed in Escherichia coli BL21(DE3) at 0.2 mM after 60 mins by coomassie-brilliant blue staining based SDS PAGE/autoradiographic analysis.

The subject of series [14] is Staphylococcus aureus subsp. aureus USA300. Kind of series: Inhibition of Staphylococcus aureus USA300 SaeRS assessed as reduction in staphylokinase gene expression at 8 uM after 6 hrs by qRT-PCR analysis. In outline: as §2
Series [15] shares this test system. Kind of series: Inhibition of Staphylococcus aureus USA300 SaeRS assessed as reduction in staphylokinase gene expression at 10 uM after 6 hrs by qRT-PCR analysis. Summed up:
as §2

Series [16] shares this test system. In words: Inhibition of Staphylococcus aureus USA300 SaeRS assessed as reduction in gamma-hemolysin gene expression at 10 uM after 6 hrs by qRT-PCR analysis.
Series [17] addresses T1, Histidine protein kinase SaeS (Staphylococcus aureus (strain NCTC 8325)). In words: Binding affinity to Staphylococcus aureus MBP-fused SaeS by STD-NMR spectrophotometry. In outline:
(§4)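 Saturation transfer difference 1D NMR with ligand fixed at 1.0 mM, prepared from a stock in deuterated DMSO. Protein was either 30 µM minimal SaeS kinase domain fused to maltose binding protein (MBP-SaeS) or 0.1 mM minimal kinase domain, dialysed into NMR buffer beforehand.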

The target is the same in series [18]. Kind of series: Binding affinity to Staphylococcus aureus SaeS assessed as T2-rerelaxation time of compound peak at 1 mM by 1D CPMG method. In outline: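 Transverse-relaxation-filtered 1D NMR using a CPMG pulse train. Ligand fixed at 1.0 mM, from a stock in deuterated DMSO; minimal SaeS kinase domain at 0.1 mM, dialysed into NMR buffer.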
For series [19], the system named is Staphylococcus aureus subsp. aureus USA300. In words: Inhibition of Staphylococcus aureus USA300 SaeRS assessed as reduction in alpha-hemolysin gene expression at 10 uM after 6 hrs by qRT-PCR analysis.
Series [20] relates to Staphylococcus aureus. In words: Growth inhibition of Staphylococcus aureus USA300 up to 64 uM after 8 to 20 hrs. In kind it is organism-based. Summed up: as §3
In series [21] the target is T1, Histidine protein kinase SaeS (Staphylococcus aureus (strain NCTC 8325)). In words: Inhibition of phosphotransfer reaction from recombinant Staphylococcus aureus phosphorylated His6-tagged SaeS kinase domain to Staphylococcus aureus SaeR expressed in Escherichia coli BL21(DE3) at 0.2 to 1 mM after 60 mins by coomassie-brilliant blue staining based SDS PAGE/autoradiographic analysis.

For series [22] the target is unchanged. In words: Binding affinity to Staphylococcus aureus SaeS kinase domain at 1 mM by 1D-NMR analysis. Summed up: as §4
Series [23] deals with Staphylococcus aureus subsp. aureus USA300. Kind of series: Inhibition of Staphylococcus aureus USA300 SaeRS assessed as reduction in aureolysin gene expression at 10 uM after 6 hrs by qRT-PCR analysis.
In series [24] the test system is Staphylococcus aureus. In words: Reduction in Staphylococcus aureus USA300 sarA gene expression at 10 uM after 6 hrs by qRT-PCR analysis. In kind it is functional. Summed up:
as §2

For series [25], the system named is Staphylococcus aureus. Kind of series: Antivirulence activity in Staphylococcus aureus USA300-infected Galleria mellonella larvae model assessed as larvae survival at 4.3 mg/kg injected at 2 hrs post infection at every 12 hr interval for 72 hrs (reference value: 20%). Format: functional. Summed up:
as §1

Active and inactive are the calls of the source. No cut-off for these calls is given here.

As to `C=CCc1c(O)ccc(C(=O)/C=C/c2ccc(O)cc2)c1O`, the inhibition result in series [1] is “inactive”.
Same read-out and setting: the value for `O=C(/C=C/c1ccc(O)cc1)c1ccc(O)cc1O` was “inactive”.
`C=C(C)C(O)CC/C(C)=C/Cc1c(O)ccc(C(=O)/C=C/c2ccc(O)cc2)c1O` (centres undefined) [XANTHOANGELOL B]: the Activity result is “Dose-dependent effect” in the series with Staphylococcus aureus [2], “Dose-dependent effect” with Staphylococcus aureus [4], “Non-Toxic” in the series with HeLa [5] and “Non-Toxic” in the series on HeLa [9]. Moreover, the inhibition result in series [3], in series [6], in series [10] and in series [14] was “Active” each time. Also, the survival at 4.1 mg/kg in the series with Staphylococcus aureus [7] came out at 100%. Besides, in the series on Staphylococcus aureus [8], the result was inactive. In addition, the “growth inhibition (GI)” value in the series on Staphylococcus aureus [11] and in the series with Staphylococcus aureus [12] was “Toxic” in each case. In addition, the inhibition result in series [13] is “inactive”.
On to `C=CCc1c(O)ccc(C(C)=O)c1O`, for which the inhibition result in series [1] was “inactive”.
Take `CC(C)=CCC/C(C)=C/Cc1c(O)ccc(C(=O)/C=C/c2ccc(O)cc2)c1O`: in series [1], the inhibition entry was “inactive”.
In the case of `C=C(C)CCC=C(C)C`, the inhibition result in series [1] is “inactive”.
For `COc1ccc(C(=O)/C=C/c2ccc(O)cc2)c(O)c1C/C=C(\C)CCC=C(C)C`, the inhibition result in series [1] is “inactive”.
As for `C=C(C)C(O)CC/C(C)=C/Cc1c(O)ccc(C(=O)CC(O)c2ccc(O)cc2)c1O` (centres undefined), the Activity result is “Dose-dependent effect” in the series with Staphylococcus aureus [2], “Dose-dependent effect” in the series with Staphylococcus aureus [4], “Non-Toxic” with HeLa [5] and “Non-Toxic” in the series on HeLa [9]. Moreover, the inhibition entry in series [15], in [16], in series [19] and in series [23] was “Active” throughout. For the same compound, the outcome in [17], in series [18] and in [22] was Active. Also, in the series with Staphylococcus aureus [20], the “growth inhibition (GI)” value is reported as “Non-Toxic”. Further, in series [21], the inhibition result was “inactive”. Besides, the result in the series on Staphylococcus aureus [24] was inactive. Moreover, the survival at 4.3 mg/kg with Staphylococcus aureus [25] was 100%.
